Data from ChEMBL document CHEMBL1142449 (Bioorg Med Chem, 2008).

Experiments:
Format in all cases: cell-based
[1] = molecular target: T1, Neurotensin receptor type 1 (Homo sapiens, UniProt P30989); experiment: Displacement of [3H]NT(8-13) from wild type human NTR1 expressed in HEK293 cells
[2] = molecular target: T1, Neurotensin receptor type 1; experiment: Displacement of [3H]SR48692 from wild type human NTR1 expressed in HEK293 cells
Procedure, shortened: (§1)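 Membranes from HEK-293 cells transiently transfected (CaHPO4 method) with wild-type or EL1-mutant hNTR1 cDNA and harvested 48 h post-transfection. Homologous competition binding with 0.8 nM [3H]SR 48692 (81 Ci/mmol), adapted to 96-well format. Curves normalized per receptor, 4–6 experiments in triplicate. Kd and Bmax given with 95% confidence intervals.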

[3] = system: Neurotensin receptor type 1 (Homo sapiens), P30989 [F127A]; experiment: (§2) Displacement of [3H]SR48692 from human NTR1 extracellular loop 1 F127A mutant expressed in HEK293 cells; procedure, shortened: as §1
[4] = molecular target: Neurotensin receptor type 1 (Homo sapiens, UniProt P30989, F127A); experiment: as §2; procedure, shortened: as §1
[5] = system: Neurotensin receptor type 1 (Homo sapiens), P30989 [H131A]; experiment: (§3) Displacement of [3H]SR48692 from human NTR1 extracellular loop 1 H131A mutant expressed in HEK293 cells; procedure, shortened: as §1
[6] = molecular target: Neurotensin receptor type 1 (Homo sapiens, UniProt P30989, H131A); experiment: as §3; procedure, shortened: as §1
[7] = system: Neurotensin receptor type 1 (Homo sapiens), P30989 [P133A]; experiment: (§4) Displacement of [3H]SR48692 from human NTR1 extracellular loop 1 P133A mutant expressed in HEK293 cells; procedure, shortened: as §1
[8] = molecular target: Neurotensin receptor type 1 (Homo sapiens, UniProt P30989, P133A); experiment: as §4; procedure, shortened: as §1
[9] = system: Neurotensin receptor type 1 (Homo sapiens), P30989 [W134A]; experiment: (§5) Displacement of [3H]SR48692 from human NTR1 extracellular loop 1 W134A mutant expressed in HEK293 cells; procedure, shortened: as §1
[10] = molecular target: Neurotensin receptor type 1 (Homo sapiens, UniProt P30989, W134A); experiment: as §5; procedure, shortened: as §1
[11] = system: Neurotensin receptor type 1 (Homo sapiens), P30989 [F136A]; experiment: (§6) Displacement of [3H]SR48692 from human NTR1 extracellular loop 1 F136A mutant expressed in HEK293 cells; procedure, shortened: as §1
[12] = molecular target: Neurotensin receptor type 1 (Homo sapiens, UniProt P30989, F136A); experiment: as §6; procedure, shortened: as §1
[13] = system: Neurotensin receptor type 1 (Homo sapiens), P30989 [W129A]; experiment: (§7) Displacement of [3H]SR48692 from human NTR1 extracellular loop 1 W129A mutant expressed in HEK293 cells; procedure, shortened: as §1
[14] = molecular target: Neurotensin receptor type 1 (Homo sapiens, UniProt P30989, W129A); experiment: as §7; procedure, shortened: as §1
Neurotensin receptor type 1 (Homo sapiens, UniProt P30989, W129A), sequence (P30989 whole entry W129A): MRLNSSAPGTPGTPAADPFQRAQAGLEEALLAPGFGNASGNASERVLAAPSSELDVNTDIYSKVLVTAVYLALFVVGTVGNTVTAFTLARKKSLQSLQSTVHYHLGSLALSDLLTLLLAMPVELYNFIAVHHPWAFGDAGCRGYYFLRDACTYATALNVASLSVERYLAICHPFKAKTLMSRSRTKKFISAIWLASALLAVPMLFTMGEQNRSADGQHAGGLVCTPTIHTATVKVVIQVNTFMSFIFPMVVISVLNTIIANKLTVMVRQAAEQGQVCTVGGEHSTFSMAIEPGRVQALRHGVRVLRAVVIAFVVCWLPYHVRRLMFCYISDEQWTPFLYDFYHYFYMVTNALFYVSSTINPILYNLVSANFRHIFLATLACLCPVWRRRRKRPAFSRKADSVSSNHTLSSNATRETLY

T1 sequence (P30989 whole entry): as the sequence (P30989 whole entry W129A) above, with A129W counted along it
Neurotensin receptor type 1 (Homo sapiens), P30989 [W129A], sequence (P30989 whole entry W129A): as the sequence (P30989 whole entry W129A) above
Neurotensin receptor type 1 (Homo sapiens), P30989 [F127A], sequence (P30989 whole entry F127A): as the sequence (P30989 whole entry W129A) above, with F127A, A129W counted along it
Neurotensin receptor type 1 (Homo sapiens, UniProt P30989, F127A), sequence (P30989 whole entry F127A): as the sequence (P30989 whole entry W129A) above, with F127A, A129W counted along it
Neurotensin receptor type 1 (Homo sapiens), P30989 [P133A], sequence (P30989 whole entry P133A): as the sequence (P30989 whole entry W129A) above, with A129W, P133A counted along it
Neurotensin receptor type 1 (Homo sapiens, UniProt P30989, P133A), sequence (P30989 whole entry P133A): as the sequence (P30989 whole entry W129A) above, with A129W, P133A counted along it
Neurotensin receptor type 1 (Homo sapiens, UniProt P30989, W134A), sequence (P30989 whole entry W134A): as the sequence (P30989 whole entry W129A) above, with A129W, W134A counted along it
Neurotensin receptor type 1 (Homo sapiens), P30989 [W134A], sequence (P30989 whole entry W134A): as the sequence (P30989 whole entry W129A) above, with A129W, W134A counted along it
Neurotensin receptor type 1 (Homo sapiens), P30989 [F136A], sequence (P30989 whole entry F136A): as the sequence (P30989 whole entry W129A) above, with A129W, F136A counted along it
Neurotensin receptor type 1 (Homo sapiens, UniProt P30989, F136A), sequence (P30989 whole entry F136A): as the sequence (P30989 whole entry W129A) above, with A129W, F136A counted along it
Neurotensin receptor type 1 (Homo sapiens), P30989 [H131A], sequence (P30989 whole entry H131A): as the sequence (P30989 whole entry W129A) above, with A129W, H131A counted along it
Neurotensin receptor type 1 (Homo sapiens, UniProt P30989, H131A), sequence (P30989 whole entry H131A): as the sequence (P30989 whole entry W129A) above, with A129W, H131A counted along it

SMILES	Ki [1] [nM]	Bmax [2] [pmol/mg]	Kd [2] [nM]	Bmax [3] [pmol/mg]	Kd [4] [nM]	Bmax [5] [pmol/mg]	Kd [6] [nM]	Bmax [7] [pmol/mg]	Kd [8] [nM]	Bmax [9] [pmol/mg]	Kd [10] [nM]	Bmax [11] [pmol/mg]	Kd [12] [nM]	Bmax [13] [pmol/mg]	Kd [14] [nM]
CC[C@H](C)[C@H](NC(=O)[C@H](Cc1ccc(O)cc1)NC(=O)[C@@H]1CCCN1C(=O)[C@H](CCCNC(=N)N)NC(=O)[C@@H](N)CCCNC(=N)N)C(=O)NC1(C(=O)O)C2CC3CC(C2)CC1C3 (stereo not given in full)	2.4	–	–	–	–	–	–	–	–	–	–	–	–	–	–
COc1cccc(OC)c1-c1cc(C(=O)NC2(C(=O)O)C3CC4CC(C3)CC2C4)nn1-c1ccnc2cc(Cl)ccc12 (stereo not given) [REMINERTANT]	–	15	8.9	18	19	16	8.4	9.3	9.2	10	23	10	33	9.4	27
